ChEMBL document CHEMBL5712883, “RNA polymerase II stalling promotes nucleosome occlusion and pTEFb recruitment to drive immortalization by Epstein-Barr virus” (PLoS Pathog, 2011)
Active and inactive are the calls of the source. The calls are words filed in the database; no cut-off is given here.

Legend:
Assay type in all cases: cell-based
[1] = target: T1, CDK9/cyclin T1 (Homo sapiens) (UniProt O60563+P50750); test: Inhibition of CDK9/Cyclin T1 in human Mutu-3 cells assessed as effect on cp-pre-initiation complex assembly at +38667 distal EBV genome region at 500 nM incubated for 2 hrs by CHIP assay
[2] = target: T1, CDK9/cyclin T1 (Homo sapiens); test: Inhibition of CDK9/Cyclin T1 in human Mutu-3 cells assessed as reduction in RNA pol II C-terminal domain phosphorylation on serine 5 at +295 distal EBV genome region at 500 nM incubated for 2 hrs by CHIP assay
[3] = target: T1, CDK9/cyclin T1 (Homo sapiens); test: Inhibition of CDK9/Cyclin T1 in human Mutu-3 cells assessed as reduction in H4 histone acetylation at +574 distal EBV genome region at 500 nM incubated for 2 hrs by CHIP assay
[4] = target: T1, CDK9/cyclin T1 (Homo sapiens); test: Inhibition of CDK9/Cyclin T1 in human B cell transfected with EBV assessed as reduction in RNA pol II C-terminal domain phosphorylation on serine 5 at +75615 distal EBV genome region at 500 nM incubated for 2 hrs in presence of beta-estradiol by CHIP assay
[5] = target: T1, CDK9/cyclin T1 (Homo sapiens); test: Inhibition of CDK9/Cyclin T1 in human HeLa cells stably transfected Flag-tagged CDK9 assessed as increase in fold change pTEFb/Brd4 complex at 1 mM by western analysis
[6] = target: T1, CDK9/cyclin T1 (Homo sapiens); test: Inhibition of CDK9/Cyclin T1 in human Mutu-3 cells assessed as reduction in H4 histone acetylation at +1564 distal EBV genome region at 500 nM incubated for 2 hrs by CHIP assay
[7] = target: T1, CDK9/cyclin T1 (Homo sapiens); test: Inhibition of CDK9/Cyclin T1 in human Mutu-3 cells assessed as reduction in H3 histone acetylation at +2238 distal EBV genome region at 500 nM incubated for 2 hrs by CHIP assay
[8] = target: T1, CDK9/cyclin T1 (Homo sapiens); test: Inhibition of CDK9/Cyclin T1 in human B cell transfected with EBV assessed as reduction in RNA pol II C-terminal domain phosphorylation on serine 5 at +48 distal EBV genome region at 500 nM incubated for 2 hrs in presence of beta-estradiol by CHIP assay
[9] = target: T1, CDK9/cyclin T1 (Homo sapiens); test: Inhibition of CDK9/Cyclin T1 in human Mutu-3 cells assessed as reduction in BRD4 at +1564 distal EBV genome region at 500 nM incubated for 2 hrs by CHIP assay
[10] = target: T1, CDK9/cyclin T1 (Homo sapiens); test: Inhibition of CDK9/Cyclin T1 in human Mutu-3 cells assessed as reduction in RNA pol II C-terminal domain phosphorylation on serine 5 at +38667 distal EBV genome region at 500 nM incubated for 2 hrs by CHIP assay
[11] = target: T1, CDK9/cyclin T1 (Homo sapiens); test: Inhibition of CDK9/Cyclin T1 in human B cell transfected with EBV assessed as reduction in RNA pol II C-terminal domain phosphorylation on serine 5 at +295 distal EBV genome region at 500 nM incubated for 2 hrs in presence of beta-estradiol by CHIP assay
[12] = target: T1, CDK9/cyclin T1 (Homo sapiens); test: Inhibition of CDK9/Cyclin T1 in human Mutu-3 cells assessed as reduction in H4 histone acetylation at -317 distal EBV genome region at 500 nM incubated for 2 hrs by CHIP assay
[13] = target: T1, CDK9/cyclin T1 (Homo sapiens); test: Inhibition of CDK9/Cyclin T1 in human Mutu-3 cells assessed as reduction in H3 histone acetylation at +574 distal EBV genome region at 500 nM incubated for 2 hrs by CHIP assay
[14] = target: T1, CDK9/cyclin T1 (Homo sapiens); test: Inhibition of CDK9/Cyclin T1 in human B cell transfected with EBV assessed as reduction in RNA pol II C-terminal domain phosphorylation on serine 5 at +30896 distal EBV genome region at 500 nM incubated for 2 hrs in presence of beta-estradiol by CHIP assay
[15] = target: T1, CDK9/cyclin T1 (Homo sapiens); test: Inhibition of CDK9/Cyclin T1 in human Mutu-3 cells assessed as reduction in H3 histone acetylation at +1564 distal EBV genome region at 500 nM incubated for 2 hrs by CHIP assay
[16] = target: T1, CDK9/cyclin T1 (Homo sapiens); test: Inhibition of CDK9/Cyclin T1 in human B cell transfected with EBV assessed as reduction in RNA pol II C-terminal domain phosphorylation on serine 5 at +40493 distal EBV genome region at 500 nM incubated for 2 hrs in presence of beta-estradiol by CHIP assay
[17] = target: T1, CDK9/cyclin T1 (Homo sapiens); test: Inhibition of CDK9/Cyclin T1 in human Mutu-3 cells assessed as reduction in H3 histone acetylation at -317 distal EBV genome region at 500 nM incubated for 2 hrs by CHIP assay
[18] = target: T1, CDK9/cyclin T1 (Homo sapiens); test: Inhibition of CDK9/Cyclin T1 in human Mutu-3 cells assessed as reduction in RNA pol II C-terminal domain phosphorylation on serine 5 at +38828 distal EBV genome region at 500 nM incubated for 2 hrs by CHIP assay
[19] = target: T1, CDK9/cyclin T1 (Homo sapiens); test: Inhibition of CDK9/Cyclin T1 in human Mutu-3 cells assessed as decrease in Cp-initiated EBNA 2 transcription at 25 to 50 uM incubated for 24 hrs by Q-PCR analysis; conditions: dose 25-50 µM
Summary of the method: (§1)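 Mutu III cells seeded at 5×10^5 cells/ml and given DRB or flavopiridol at the stated concentrations, with DMSO as control, for 24 hrs. cDNA was made from 10^5 cells with a cells-to-Ct SYBR kit. Q-PCR used cDNA-specific EBNA 2, EBNA 1 (YUK) or LMP1 primers, with actin as endogenous control, and was analysed by relative quantification (ddCt) against 24 hr control samples.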

[20] = target: T1, CDK9/cyclin T1 (Homo sapiens); test: Inhibition of CDK9/Cyclin T1 in human B cell transfected with EBV assessed as reduction in RNA pol II C-terminal domain phosphorylation on serine 5 at +59014 distal EBV genome region at 500 nM incubated for 2 hrs in presence of beta-estradiol by CHIP assay
[21] = target: T1, CDK9/cyclin T1 (Homo sapiens); test: Inhibition of CDK9/Cyclin T1 in human Mutu-3 cells assessed as reduction in BRD4 at -317 distal EBV genome region at 500 nM incubated for 2 hrs by CHIP assay
[22] = target: T1, CDK9/cyclin T1 (Homo sapiens); test: Inhibition of CDK9/Cyclin T1 in human Mutu-3 cells assessed as reduction in RNA pol II C-terminal domain phosphorylation on serine 5 at +48 distal EBV genome region at 500 nM incubated for 2 hrs by CHIP assay
[23] = target: T1, CDK9/cyclin T1 (Homo sapiens); test: Inhibition of CDK9/Cyclin T1 in human Mutu-3 cells assessed as reduction in H3 histone acetylation at +34 distal EBV genome region at 500 nM incubated for 2 hrs by CHIP assay
[24] = target: T1, CDK9/cyclin T1 (Homo sapiens); test: Inhibition of CDK9/Cyclin T1 in human Mutu-3 cells assessed as reduction in BRD4 at +34 distal EBV genome region at 500 nM incubated for 2 hrs by CHIP assay
[25] = target: T1, CDK9/cyclin T1 (Homo sapiens); test: Inhibition of CDK9/Cyclin T1 in human Mutu-3 cells assessed as decrease in Cp-initiated LMP1 transcription at 25 to 50 uM incubated for 24 hrs by Q-PCR analysis; conditions: dose 25-50 µM; summary of the method: as §1
[26] = target: T1, CDK9/cyclin T1 (Homo sapiens); test: Inhibition of CDK9/Cyclin T1 in human Mutu-3 cells assessed as reduction in BRD4 at +2238 distal EBV genome region at 500 nM incubated for 2 hrs by CHIP assay
[27] = target: T1, CDK9/cyclin T1 (Homo sapiens); test: Inhibition of CDK9/Cyclin T1 in human Mutu-3 cells assessed as reduction in H4 histone acetylation at +34 distal EBV genome region at 500 nM incubated for 2 hrs by CHIP assay
[28] = target: T1, CDK9/cyclin T1 (Homo sapiens); test: Inhibition of CDK9/Cyclin T1 in human Mutu-3 cells assessed as effect on cp-pre-initiation complex assembly at +295 distal EBV genome region at 500 nM incubated for 2 hrs by CHIP assay
[29] = target: T1, CDK9/cyclin T1 (Homo sapiens); test: Inhibition of CDK9/Cyclin T1 in human Mutu-3 cells assessed as reduction in H4 histone acetylation at +2238 distal EBV genome region at 500 nM incubated for 2 hrs by CHIP assay
[30] = target: T1, CDK9/cyclin T1 (Homo sapiens); test: Inhibition of CDK9/Cyclin T1 in human B cell transfected with EBV assessed as reduction in RNA pol II C-terminal domain phosphorylation on serine 5 at -208 distal EBV genome region at 500 nM incubated for 2 hrs in presence of beta-estradiol by CHIP assay
[31] = target: T1, CDK9/cyclin T1 (Homo sapiens); test: Inhibition of CDK9/Cyclin T1 in human Mutu-3 cells assessed as effect on cp-pre-initiation complex assembly at +30896 distal EBV genome region at 500 nM incubated for 2 hrs by CHIP assay
[32] = target: T1, CDK9/cyclin T1 (Homo sapiens); test: Inhibition of CDK9/Cyclin T1 in human Mutu-3 cells assessed as decrease in Cp-initiated EBNA 1 transcription at 25 to 50 uM incubated for 24 hrs by Q-PCR analysis; conditions: dose 25-50 µM; summary of the method: as §1
[33] = target: T1, CDK9/cyclin T1 (Homo sapiens); test: Inhibition of CDK9/Cyclin T1 in human Mutu-3 cells assessed as reduction in RNA pol II C-terminal domain phosphorylation on serine 5 at +30896 distal EBV genome region at 500 nM incubated for 2 hrs by CHIP assay
[34] = target: T1, CDK9/cyclin T1 (Homo sapiens); test: Inhibition of CDK9/Cyclin T1 in human Mutu-3 cells assessed as increase in fold change pTEFb/Brd4 complex
[35] = target: T1, CDK9/cyclin T1 (Homo sapiens); test: Inhibition of CDK9/Cyclin T1 in human Mutu-3 cells assessed as reduction in RNA pol II C-terminal domain phosphorylation on serine 5 at -208 distal EBV genome region at 500 nM incubated for 2 hrs by CHIP assay
[36] = target: T1, CDK9/cyclin T1 (Homo sapiens); test: Inhibition of CDK9/Cyclin T1 in human Mutu-3 cells assessed as reduction in RNA pol II C-terminal domain phosphorylation on serine 5 at W repeat EBV genome region at 500 nM incubated for 2 hrs by CHIP assay
[37] = target: T1, CDK9/cyclin T1 (Homo sapiens); test: Inhibition of CDK9/Cyclin T1 in human Mutu-3 cells assessed as effect on cp-pre-initiation complex assembly at +48 distal EBV genome region at 500 nM incubated for 2 hrs by CHIP assay
[38] = target: T1, CDK9/cyclin T1 (Homo sapiens); test: Inhibition of CDK9/Cyclin T1 in human B cell transfected with EBV assessed as reduction in RNA pol II C-terminal domain phosphorylation on serine 5 at +50024 distal EBV genome region at 500 nM incubated for 2 hrs in presence of beta-estradiol by CHIP assay
[39] = target: T1, CDK9/cyclin T1 (Homo sapiens); test: Inhibition of CDK9/Cyclin T1 in human Mutu-3 cells assessed as reduction in BRD4 at +574 distal EBV genome region at 500 nM incubated for 2 hrs by CHIP assay
[40] = target: T1, CDK9/cyclin T1 (Homo sapiens); test: Inhibition of CDK9/Cyclin T1 in human Mutu-3 cells assessed as effect on cp-pre-initiation complex assembly at -208 distal EBV genome region at 500 nM incubated for 2 hrs by CHIP assay
[41] = target: T1, CDK9/cyclin T1 (Homo sapiens); test: Inhibition of CDK9/Cyclin T1 in human Mutu-3 cells assessed as effect on cp-pre-initiation complex assembly at +38828 distal EBV genome region at 500 nM incubated for 2 hrs by CHIP assay

## OC[C@H]1O[C@@H](n2cnc3cc(Cl)c(Cl)cc32)[C@H](O)[C@@H]1O
[1]
  inhibition: inactive
[2]
  inhibition: Active
[3]
  inhibition: Active
[4]
  inhibition: Active
[5]
  fold change (FC): 2
[6]
  inhibition: Active
[7]
  inhibition: Active
[8]
  inhibition: Active
[9]
  inhibition: Active
[10]
  inhibition: Active
[11]
  inhibition: Active
[12]
  inhibition: Active
[13]
  inhibition: Active
[14]
  inhibition: Active
[15]
  inhibition: Active
[16]
  inhibition: Active
[17]
  inhibition: Active
[18]
  inhibition: Active
[19]
  inhibition: Active
[20]
  inhibition: Active
[21]
  inhibition: Active
[22]
  inhibition: Active
[23]
  inhibition: Active
[24]
  inhibition: Active
[25]
  inhibition: inactive
[26]
  inhibition: Active
[27]
  inhibition: Active
[28]
  inhibition: inactive
[29]
  inhibition: Active
[30]
  inhibition: Active
[31]
  inhibition: inactive
[32]
  inhibition: Active
[33]
  inhibition: Active
[34]
  fold change (FC): 2
[35]
  inhibition: Active
[36]
  inhibition: Active
[37]
  inhibition: inactive
[38]
  inhibition: Active
[39]
  inhibition: Active
[40]
  inhibition: inactive
[41]
  inhibition: inactive
